Source: ChEMBL document CHEMBL4665875, “Synthesis, biological evaluation and in silico modeling of novel pan-genotypic NS5A inhibitors” (Bioorg Med Chem, 2020)

Tests used:
[1] = Cytotoxicity against HCV genotype 1b NS5A infected human HuH7 cells assessed as reduction in cell viability measured after 72 hrs by CellTiter-Glo assay; settings: HuH7 cells infected with HCV genotype 1b NS5A
[2] = Oral bioavailability in Sprague-Dawley rat at 10 mg/kg, po measured after 24 hrs by LC-MS/MS analysis; type: ADME, organism-based; settings: in vivo
In short: (§1)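 Male Sprague-Dawley rats (8–10 weeks), jugular-vein catheterized and fasted 12 h with water available. Oral dose of 10 mg/kg given in 0.5% methyl cellulose. Blood taken into EDTA at 15, 30 min and 1, 2, 4, 8 and 24 h. Plasma protein-precipitated with acetonitrile containing tolbutamide internal standard, held at −20 °C for 15 min, centrifuged, then analysed by LC-MS/MS.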

[3] = MRTlast in Sprague-Dawley rat at 10 mg/kg, po measured after 24 hrs by LC-MS/MS analysis; type: ADME, organism-based; settings: in vivo
In short: as §1

[4] = MRT (0 to infinity) in Sprague-Dawley rat at 10 mg/kg, po measured after 24 hrs by LC-MS/MS analysis; type: ADME, organism-based; settings: in vivo
In short: as §1

[5] = MRTlast in Sprague-Dawley rat at 2 mg/kg, iv measured after 24 hrs by LC-MS/MS analysis; type: ADME, organism-based; settings: in vivo
In short: (§2)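 Male Sprague-Dawley rats (8–10 weeks), jugular-vein catheterized and fasted 12 h with water available. Intravenous dose of 2 mg/kg given in 10% DMSO/10% Solutol/80% 0.05 M N-methylglucamine. Blood taken into EDTA at 5, 15, 30 min and 1, 2, 4, 8 and 24 h. Plasma precipitated with acetonitrile plus tolbutamide internal standard, then analysed by LC-MS/MS.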

[6] = MRT (0 to infinity) in Sprague-Dawley rat at 2 mg/kg, iv measured after 24 hrs by LC-MS/MS analysis; type: ADME, organism-based; settings: in vivo
In short: as §2

[7] = Half life in Sprague-Dawley rat at 2 mg/kg, iv measured after 24 hrs by LC-MS/MS analysis; type: ADME, organism-based; settings: in vivo
In short: as §2

[8] = Half life in Sprague-Dawley rat at 10 mg/kg, po measured after 24 hrs by LC-MS/MS analysis; type: ADME, organism-based; settings: in vivo
In short: as §1

[9] = Tmax in Sprague-Dawley rat at 2 mg/kg, iv measured after 24 hrs by LC-MS/MS analysis; type: ADME, organism-based; settings: in vivo
In short: as §2

[10] = Tmax in Sprague-Dawley rat at 10 mg/kg, po measured after 24 hrs by LC-MS/MS analysis; type: ADME, organism-based; settings: in vivo
In short: as §1

[11] = Cmax in Sprague-Dawley rat at 2 mg/kg, iv measured after 24 hrs by LC-MS/MS analysis; type: ADME, organism-based; design: route intravenous, dose 2 mg/kg, time 24 hrs; settings: in vivo
In short: as §2

[12] = Cmax in Sprague-Dawley rat at 10 mg/kg, po measured after 24 hrs by LC-MS/MS analysis; type: ADME, organism-based; design: route oral, time 24 hrs, dose 10 mg/kg; settings: in vivo
In short: as §1

[13] = AUClast in Sprague-Dawley rat at 2 mg/kg, iv measured after 24 hrs by LC-MS/MS analysis; type: ADME, organism-based; design: route intravenous, time 24 hrs, dose 2 mg/kg; settings: in vivo
In short: as §2

[14] = AUClast in Sprague-Dawley rat at 10 mg/kg, po measured after 24 hrs by LC-MS/MS analysis; type: ADME, organism-based; design: route oral, dose 10 mg/kg, time 24 hrs; settings: in vivo
In short: as §1

[15] = AUC (0 to infinity) in Sprague-Dawley rat at 2 mg/kg, iv measured after 24 hrs by LC-MS/MS analysis; type: ADME, organism-based; design: route intravenous, dose 2 mg/kg, time 24 hrs; settings: in vivo
In short: as §2

[16] = AUC (0 to infinity) in Sprague-Dawley rat at 10 mg/kg, po measured after 24 hrs by LC-MS/MS analysis; type: ADME, organism-based; design: route oral, time 24 hrs, dose 10 mg/kg; settings: in vivo
In short: as §1

[17] = molecular target: T1, Nonstructural protein 5A (Hepatitis C virus) (UniProt Q5L478); experiment: Potency index, ratio of AV-4025 IC50 to test compound IC50 for inhibition of HCV genotype 3a NS5A infected in Huh7 cells assessed as reduction in viral replication incubated 3 days and measured by bright Glo-luciferase reporter gene assay; type: cell-based; settings: Hepatitis C virus subtype 3a; time 3.0 day
T1 sequence (whole entry): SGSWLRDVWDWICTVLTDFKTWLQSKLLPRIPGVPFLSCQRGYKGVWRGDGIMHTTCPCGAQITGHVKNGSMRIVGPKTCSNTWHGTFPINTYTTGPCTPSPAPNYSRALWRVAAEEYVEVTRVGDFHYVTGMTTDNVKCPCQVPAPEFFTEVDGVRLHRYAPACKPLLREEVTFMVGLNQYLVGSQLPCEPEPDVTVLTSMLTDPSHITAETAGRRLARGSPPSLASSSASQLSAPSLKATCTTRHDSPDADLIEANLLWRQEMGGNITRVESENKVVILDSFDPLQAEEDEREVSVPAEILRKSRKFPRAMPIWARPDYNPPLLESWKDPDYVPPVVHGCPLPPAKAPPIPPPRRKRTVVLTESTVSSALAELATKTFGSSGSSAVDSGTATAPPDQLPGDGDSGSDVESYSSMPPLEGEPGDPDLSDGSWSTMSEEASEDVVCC

**Q.** Which CC50 at 72 h [1] does the source give for `COC(=O)N[C@H](C(=O)N1CCC[C@H]1c1ncc(C#CC#Cc2ccc(-c3cnc([C@@H]4CCCN4C(=O)[C@@H](NC(=O)OC)C(C)C)[nH]3)cc2)[nH]1)c1ccccc1` here?
**A.** > 10 µM

**Q.** With `COC(=O)N[C@H](C(=O)N1CCC[C@H]1c1ncc(-c2ccc(C#CC#Cc3cnc([C@@H]4CCCN4C(=O)[C@H](NC(=O)OC)c4ccccc4)[nH]3)c(-c3cccc(F)c3F)c2)[nH]1)C(C)C` as the molecule, how does the bioavailability [2] read?
**A.** 4.3%

**Q.** What about the MRT last at 24 h [3] of the same molecule?
**A.** 84 min

**Q.** What about the MRT inf [4] of the same molecule?
**A.** 90 min

**Q.** And the MRT last at 24 h [5]?
**A.** 4.2 h

**Q.** What about the MRT inf [6] of the same molecule?
**A.** 4.7 h

**Q.** What about the half-life [7] of the same molecule?
**A.** 276 min

**Q.** And the half-life ([8]; Sprague-Dawley)?
**A.** 36 min

**Q.** What about the Tmax [9] of the same molecule?
**A.** 4.98 min

**Q.** What about the Tmax ([10]; Sprague-Dawley, read-out: Tmax) of the same molecule?
**A.** 1 h

**Q.** What about the Cmax [11] of the same molecule?
**A.** 114 ng/mL

**Q.** And the Cmax ([12]; Sprague-Dawley, read-out: Cmax)?
**A.** 38.3 ng/mL

**Q.** And the AUC(0-t) at 24 h [13]?
**A.** 279 ng·h/mL

**Q.** And the AUC(0-t) at 24 h [14]?
**A.** 58.7 ng·h/mL

**Q.** What about the AUC(0-inf) [15] of the same molecule?
**A.** 285 ng·h/mL

**Q.** What about the AUC(0-inf) ([16]; Sprague-Dawley) of the same molecule?
**A.** 61.7 ng·h/mL

**Q.** For `COC(=O)N[C@H](C(=O)N1CCC[C@H]1c1ncc(-c2ccc(C#CC#Cc3cnc([C@@H]4CCCN4C(=O)[C@@H](NC(=O)OC)C(C)C)[nH]3)cc2)[nH]1)c1ccccc1`, which CC50 at 72 h [1] is on record?
**A.** > 10 µM

**Q.** What does the source list for `COC(=O)N[C@H](C(=O)N1CCC[C@H]1c1ncc(-c2ccc(C#CC#Cc3cnc([C@@H]4CCCN4C(=O)[C@H](NC(=O)OC)c4ccccc4)[nH]3)c(-c3cccc(F)c3F)c2)[nH]1)C(C)C.Cl.Cl`?
**A.** bioavailability [2]: 2.4%; MRT last at 24 h [3]: 18 min; MRT inf [4]: 24 min; MRT last at 24 h [5]: 3.2 h; MRT inf [6]: 3.3 h; half-life [7]: 192 min; t1/2 ([8]; 10 mg/kg, 24 h): 2.5 h; Tmax [9]: 4.98 min; Tmax ([10]; 10 mg/kg, 24 h): 0.7 h; Cmax [11]: 1160 ng/mL; Cmax ([12]; 24 h): 15.2 ng/mL; AUC(0-t) at 24 h [13]: 2720 ng·h/mL; AUC(0-t) at 24 h [14]: 271 ng·h/mL; AUC(0-inf) [15]: 2730 ng·h/mL; AUC ([16]; 24 h): 328.7 ng·h/mL; CC50 at 72 h [1]: > 10 µM

**Q.** Which results are given for `COC(=O)NC(C(=O)N1CCC[C@H]1c1ncc(-c2ccc(C#CC#Cc3cnc([C@@H]4CCCN4C(=O)C(NC(=O)OC)C(C)C)[nH]3)cc2)[nH]1)c1ccccc1` (single isomer, unassigned)?
**A.** Ratio IC50 [17]: 6.8; CC50 at 72 h [1]: > 10 µM

**Q.** Which CC50 at 72 h [1] does the source give for `COC(=O)N[C@H](C(=O)N1CCC[C@H]1c1ncc(-c2cc(F)c(C#CC#Cc3cnc([C@@H]4CCCN4C(=O)[C@H](NC(=O)OC)c4ccccc4)[nH]3)c(-c3ccccc3)c2)[nH]1)C(C)C` here?
**A.** > 10 µM

**Q.** With `COC(=O)N[C@H](C(=O)N1CCC[C@H]1c1ncc(-c2ccc(C#CC#Cc3cnc([C@@H]4CCCN4C(=O)[C@H](NC(=O)OC)c4ccccc4)[nH]3)c(-c3ccc(-c4ccccc4)cc3)c2)[nH]1)C(C)C` as the molecule, how does the CC50 at 72 h [1] read?
**A.** > 10 µM

**Q.** Which CC50 at 72 h [1] does the source give for `COC(=O)N[C@H](C(=O)N1CCC[C@H]1c1ncc(-c2ccc(C#CC#Cc3cnc([C@@H]4CCCN4C(=O)[C@H](NC(=O)OC)c4ccccc4)[nH]3)c(-c3ccc(N(C)C)cc3)c2)[nH]1)C(C)C` here?
**A.** > 10 µM

**Q.** With `COC(=O)N[C@H](C(=O)N1CCC[C@H]1c1ncc(C#CC#Cc2ccc(-c3cnc([C@@H]4CCCN4C(=O)[C@@H](NC(=O)OC)C(C)C)[nH]3)cc2-c2cccc(-c3ccccc3)c2)[nH]1)C(C)C` as the molecule, how does the CC50 at 72 h [1] read?
**A.** > 10 µM

**Q.** With `COC(=O)N[C@H](C(=O)N1CCC[C@H]1c1ncc(-c2ccc(C#CC#Cc3cnc([C@@H]4CCCN4C(=O)[C@H](NC(=O)OC)c4ccccc4)[nH]3)c(Oc3ccccc3)c2)[nH]1)C(C)C` as the molecule, how does the CC50 at 72 h [1] read?
**A.** > 10 µM

**Q.** With `COC(=O)N[C@H](C(=O)N1CCC[C@H]1c1ncc(C#CC#Cc2ccc(-c3cnc([C@@H]4CCCN4C(=O)[C@@H](NC(=O)OC)C(C)C)[nH]3)cc2-c2ccccc2)[nH]1)C(C)C` as the molecule, how does the CC50 at 72 h [1] read?
**A.** > 10 µM

**Q.** With `COC(=O)N[C@H](C(=O)N1CCC[C@H]1c1ncc(-c2ccc(C#CC#Cc3cnc([C@@H]4CCCN4C(=O)[C@H](NC(=O)OC)c4ccccc4)[nH]3)cc2)[nH]1)C(C)C` as the molecule, how does the Ratio IC50 [17] read?
**A.** 13

**Q.** And the CC50 at 72 h [1]?
**A.** > 10 µM

**Q.** For `COC(=O)N[C@H](C(=O)N1CCC[C@H]1c1ncc(-c2ccc(C#CC#Cc3cnc([C@@H]4CCCN4C(=O)[C@H](NC(=O)OC)c4ccccc4)[nH]3)c(-c3ccc(C(C)(C)C)cc3)c2)[nH]1)C(C)C`, which CC50 at 72 h [1] is on record?
**A.** > 10 µM
